# Assay results published in ChEMBL document CHEMBL4190389, “Synthesis and activity of di- or trisubstituted N-(phenoxyalkyl)- or N-{2-[2-(phenoxy)ethoxy]ethyl}piperazine derivatives on the central nervous system” (Bioorg Med Chem Lett, 2018).
# Active and inactive are the calls of the source. No cut-off for these calls is given here.
# How the values were obtained:
# Mus musculus [1] = experiment: Antidepressant-like activity in ip dosed Albino Swiss CD-1 mouse assessed as decrease in immobility time administered […] prior to test measured for last 4 mins of 6 mins observation by forced swim test (reference value: 153.9 to 201.9 secs); type: functional
# [2] = biological target: T1, 5-hydroxytryptamine receptor 2A (Homo sapiens, UniProt P28223); experiment: Displacement of [3H]-ketanserin from recombinant human 5-HT2A receptor after 60 mins by liquid scintillation counting method
# T1 sequence (P28223 whole entry): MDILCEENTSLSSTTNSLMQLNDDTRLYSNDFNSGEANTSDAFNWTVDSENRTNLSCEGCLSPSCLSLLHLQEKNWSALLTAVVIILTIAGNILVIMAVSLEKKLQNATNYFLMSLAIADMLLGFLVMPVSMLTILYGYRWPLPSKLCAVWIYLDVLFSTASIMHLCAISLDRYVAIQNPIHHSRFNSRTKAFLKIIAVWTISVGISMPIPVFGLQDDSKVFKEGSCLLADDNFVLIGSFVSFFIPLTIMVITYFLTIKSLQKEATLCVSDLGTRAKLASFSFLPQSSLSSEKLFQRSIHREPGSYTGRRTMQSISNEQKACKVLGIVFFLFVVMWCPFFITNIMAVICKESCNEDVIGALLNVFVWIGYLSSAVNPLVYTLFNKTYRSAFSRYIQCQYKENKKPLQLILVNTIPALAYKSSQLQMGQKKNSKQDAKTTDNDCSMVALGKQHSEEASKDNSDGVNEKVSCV
# [3] = biological target: T2, 5-hydroxytryptamine receptor 1A (Homo sapiens, UniProt P08908); experiment: Displacement of [3H]8-OH-DPAT from human 5-HT1A receptor expressed in HEK293 cell membranes after 1 hr
# T2 sequence (P08908 whole entry): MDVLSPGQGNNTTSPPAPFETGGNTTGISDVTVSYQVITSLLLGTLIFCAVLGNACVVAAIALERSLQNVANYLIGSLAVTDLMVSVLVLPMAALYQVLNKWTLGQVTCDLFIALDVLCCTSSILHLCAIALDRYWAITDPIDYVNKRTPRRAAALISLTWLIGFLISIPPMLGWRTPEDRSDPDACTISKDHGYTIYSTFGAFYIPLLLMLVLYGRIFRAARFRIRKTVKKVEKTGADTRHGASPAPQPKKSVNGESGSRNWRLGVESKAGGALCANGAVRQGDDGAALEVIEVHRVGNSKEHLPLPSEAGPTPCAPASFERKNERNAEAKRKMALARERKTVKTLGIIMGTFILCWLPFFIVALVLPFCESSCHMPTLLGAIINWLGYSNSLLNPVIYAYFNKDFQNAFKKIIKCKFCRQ
# [4] = biological target: T3, Alpha-1A adrenergic receptor (Homo sapiens) (UniProt P35348); experiment: Displacement of [3H]prazosin from recombinant human alpha1 adrenoceptor expressed in CHO cell membranes at 10^-5 M after 30 mins by liquid scintillation counting method
# T3 sequence (whole entry): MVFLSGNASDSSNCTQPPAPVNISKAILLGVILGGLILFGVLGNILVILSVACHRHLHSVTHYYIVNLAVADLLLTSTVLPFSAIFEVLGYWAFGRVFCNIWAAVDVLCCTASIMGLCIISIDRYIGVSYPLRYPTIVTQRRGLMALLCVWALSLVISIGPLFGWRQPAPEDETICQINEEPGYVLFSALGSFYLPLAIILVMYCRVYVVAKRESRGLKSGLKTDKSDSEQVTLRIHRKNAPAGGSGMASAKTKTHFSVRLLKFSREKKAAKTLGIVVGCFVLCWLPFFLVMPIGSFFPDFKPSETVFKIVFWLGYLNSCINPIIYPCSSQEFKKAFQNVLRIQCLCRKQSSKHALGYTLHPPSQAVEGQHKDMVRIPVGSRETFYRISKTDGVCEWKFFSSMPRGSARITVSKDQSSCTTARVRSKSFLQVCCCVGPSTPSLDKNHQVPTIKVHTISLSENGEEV
# Mus musculus [5] = experiment: Antidepressant-like activity in Albino Swiss CD-1 mouse assessed as immobility time at 10 mg/kg, ip administered 30 mins prior to test measured for last 4 mins of 6 mins observation by forced swim test (reference value: 153.9 to 201.9 secs); type: functional
# [6] = biological target: T2, 5-hydroxytryptamine receptor 1A; experiment: Displacement of [3H]8-OH-DPAT from recombinant human 5-HT1A receptor expressed in HEK293 cell membranes after 60 mins by liquid scintillation counting method
# Mus musculus [7] = experiment: Antidepressant-like activity in Albino Swiss CD-1 mouse assessed as immobility time at 5 mg/kg, ip administered 30 mins prior to test measured for last 4 mins of 6 mins observation by forced swim test (reference value: 153.9 to 201.9 secs); type: functional
# [8] = Neurotoxicity in ip dosed Albino Swiss CD-1 mouse assessed as minimum dose required to induce motor impairment treated 30 mins prior to test by rotarod test; type: toxicity, organism-based; conditions: in vivo
# [9] = biological target: T4, 5-hydroxytryptamine receptor 7 (Homo sapiens, UniProt P34969); experiment: Displacement of [3H]LSD from recombinant human 5-HT7 receptor expressed in CHO cell membranes at 10^-5 M after 60 mins by liquid scintillation counting method
# T4 sequence (P34969 whole entry): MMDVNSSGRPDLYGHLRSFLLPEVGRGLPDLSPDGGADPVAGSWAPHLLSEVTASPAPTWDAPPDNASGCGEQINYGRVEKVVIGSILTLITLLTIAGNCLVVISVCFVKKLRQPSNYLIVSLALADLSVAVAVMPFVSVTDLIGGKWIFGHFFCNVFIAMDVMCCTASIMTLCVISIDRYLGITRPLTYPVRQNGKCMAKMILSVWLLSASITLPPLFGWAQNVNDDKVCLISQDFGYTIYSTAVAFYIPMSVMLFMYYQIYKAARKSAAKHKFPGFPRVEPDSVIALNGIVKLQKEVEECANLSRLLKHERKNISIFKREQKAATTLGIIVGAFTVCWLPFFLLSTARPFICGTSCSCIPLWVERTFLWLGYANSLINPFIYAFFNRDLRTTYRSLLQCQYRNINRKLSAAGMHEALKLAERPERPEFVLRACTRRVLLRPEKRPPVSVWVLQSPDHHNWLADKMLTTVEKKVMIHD
# [10] = Protection index, ratio of TD50 for motor impairment in ip dosed Swiss albino CD-1 mouse to ED50 for protection against 50 Hz current-induced seizures in ip dosed Swiss albino CD-1 mouse; type: toxicity, organism-based, Swiss CD-1; conditions: in vivo, read-out: Ratio TD50/ED50
# Mus musculus [11] = experiment: Antidepressant-like activity in Albino Swiss CD-1 mouse assessed as immobility time at 20 mg/kg, ip administered 30 mins prior to test measured for last 4 mins of 6 mins observation by forced swim test (reference value: 153.9 to 201.9 secs); type: functional
# Mus musculus [12] = experiment: Anticonvulsant activity in ip dosed Albino Swiss CD-1 mouse assessed as dose required to protect against 50 Hz current-induced seizure; type: functional; conditions: Swiss CD-1, ip
# Mus musculus [13] = experiment: Anxiolytic-like activity in Albino Swiss CD-1 mouse assessed as increase in number of punished crossings at 2.5 mg/kg, ip administered for 30 mins prior to test measured for 1 min by four-plate test; type: functional, organism-based
# Procedure, shortened: (§1)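 Four-plate test in mice, i.p., 30 min before test; vehicle 0.9% NaCl; doses 1.25–10 mg/kg; number of punished crossings counted; mean ± SEM, n = 8–10 mice per group; ANOVA F statistics.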
# Mus musculus [14] = experiment: Toxicity in Albino Swiss CD-1 mouse assessed as effect on locomotory activity at 1.25 to 5 mg/kg, ip administered for 30 mins prior to test measured for 1 min; type: organism-based; conditions: in vivo
# Mus musculus [15] = experiment: Anxiolytic-like activity in Albino Swiss CD-1 mouse assessed as increase in number of punished crossings at 5 mg/kg, ip administered for 30 mins prior to test measured for 1 min by four-plate test; type: functional, organism-based; procedure, shortened: as §1
# [16] = biological target: T5, 5-hydroxytryptamine receptor 6 (Homo sapiens, UniProt P50406); experiment: Displacement of [3H]LSD from recombinant human 5-HT6 receptor expressed in CHO cells cell membranes at 10^-5 M after 60 mins by liquid scintillation counting method
# T5 sequence (P50406 whole entry): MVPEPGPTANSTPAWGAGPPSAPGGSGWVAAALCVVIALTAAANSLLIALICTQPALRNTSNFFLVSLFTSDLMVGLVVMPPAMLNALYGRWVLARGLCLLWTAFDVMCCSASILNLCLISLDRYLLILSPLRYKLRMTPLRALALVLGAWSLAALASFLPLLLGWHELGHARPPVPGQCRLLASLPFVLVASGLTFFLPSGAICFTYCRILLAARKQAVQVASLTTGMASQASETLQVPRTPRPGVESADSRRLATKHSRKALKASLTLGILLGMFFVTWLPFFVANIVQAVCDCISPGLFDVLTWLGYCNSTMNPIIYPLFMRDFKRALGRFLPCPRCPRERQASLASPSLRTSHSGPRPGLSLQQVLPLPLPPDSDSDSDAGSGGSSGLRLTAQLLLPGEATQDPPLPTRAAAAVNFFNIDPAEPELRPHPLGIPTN
# Mus musculus [17] = experiment: Toxicity in Albino Swiss CD-1 mouse assessed as death at 100 mg/kg, ip; type: organism-based; conditions: in vivo
# Procedure, shortened: (§2)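 Deaths counted in mice during maximal electroshock (MES) seizure testing after i.p. dosing, 6 mice per dose (3 or 1 at some top doses); recorded as number dead/number tested alongside protection and rotarod motor impairment (10 rpm); untreated control group included.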
# D(2) dopamine receptor [18] = biological target: T6, D(2) dopamine receptor (Homo sapiens, UniProt P14416); experiment: Antagonist activity at human D2 receptor expressed in CHO-K1 cells co-expressing Galphaqi5 assessed as decrease in apomorphine-induced calcium mobilization preincubated for 30 mins followed by apomorphine challenge measured for 30 secs by aequorin-derived luminescence assay; type: functional, cell-based
# T6 sequence (P14416 whole entry): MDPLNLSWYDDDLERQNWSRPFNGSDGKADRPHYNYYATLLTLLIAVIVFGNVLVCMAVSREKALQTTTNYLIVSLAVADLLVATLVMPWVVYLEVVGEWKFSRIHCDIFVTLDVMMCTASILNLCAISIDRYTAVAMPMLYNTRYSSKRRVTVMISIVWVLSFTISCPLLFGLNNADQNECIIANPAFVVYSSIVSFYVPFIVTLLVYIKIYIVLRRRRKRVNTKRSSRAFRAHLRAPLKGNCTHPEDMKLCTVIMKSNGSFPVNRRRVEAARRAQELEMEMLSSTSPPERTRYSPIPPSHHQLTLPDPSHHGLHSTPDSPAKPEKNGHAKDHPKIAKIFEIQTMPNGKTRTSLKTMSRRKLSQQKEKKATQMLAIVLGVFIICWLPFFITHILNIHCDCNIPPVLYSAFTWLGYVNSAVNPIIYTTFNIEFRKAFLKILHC
# [19] = biological target: T7, 5-hydroxytryptamine receptor 1A (Homo sapiens) (UniProt P08908); experiment: Antagonist activity at human 5-HT1A receptor expressed in CHO-K1 cells co-expressing Galpha16 assessed as decrease in serotonin-induced calcium mobilization preincubated for 25 mins followed by serotonin challenge measured for 30 secs by aequorin-derived luminescence assay relative to control; type: functional, cell-based
# T7 sequence (whole entry): T2 sequence (P08908 whole entry)
# [20] = biological target: T1, 5-hydroxytryptamine receptor 2A; experiment: biochemical; type: cell-based, HEK293
# [21] = biological target: T7, 5-hydroxytryptamine receptor 1A (Homo sapiens); experiment: Agonist activity at human 5-HT1A receptor expressed in CHO-K1 cells co-expressing Galpha16 assessed as increase in calcium mobilization measured for 30 secs by aequorin-derived luminescence assay relative to serotonin; type: functional, cell-based
# D(2) dopamine receptor [22] = biological target: T6, D(2) dopamine receptor; experiment: Agonist activity at human D2 receptor expressed in CHO-K1 cells co-expressing Galphaqi5 assessed as increase apomorphine-induced calcium mobilization measured for 30 secs by aequorin-derived luminescence assay relative to apomorphine; type: functional, cell-based
# [23] = biological target: T4, 5-hydroxytryptamine receptor 7; experiment: Antagonist activity at human 5-HT7 receptor expressed in CHO-K1 cells assessed as decrease in serotonin-induced cAMP level after 1 hr by TR-FRET assay relative to control; type: functional, cell-based
# [24] = biological target: T4, 5-hydroxytryptamine receptor 7; experiment: biochemical; type: cell-based, CHO
# [25] = biological target: T5, 5-hydroxytryptamine receptor 6; experiment: Displacement of [3H]LSD from recombinant human 5-HT6 receptor expressed in CHO cells cell membranes after 60 mins by liquid scintillation counting method
# [26] = biological target: T1, 5-hydroxytryptamine receptor 2A; experiment: Antagonist activity at human 5-HT2A receptor expressed in CHO-K1 cells co-expressing Galpha16 assessed as decrease in serotonin calcium mobilization preincubated for 30 mins followed by serotonin challenge measured for 30 secs by aequorin-derived luminescence assay; type: functional, cell-based
# [27] = biological target: T8, Alpha-1A adrenergic receptor (Homo sapiens, UniProt P35348); experiment: Displacement of [3H]prazosin from recombinant human alpha1 adrenoceptor expressed in CHO cell membranes after 30 mins by liquid scintillation counting method
# T8 sequence (P35348 whole entry): T3 sequence (whole entry)
# [28] = biological target: T4, 5-hydroxytryptamine receptor 7; experiment: Agonist activity at human 5-HT7 receptor expressed in CHO-K1 cells assessed as increase in serotonin-induced cAMP level after 1 hr by TR-FRET assay relative to serotonin; type: functional, cell-based
# D(2) dopamine receptor [29] = biological target: T6, D(2) dopamine receptor; experiment: Displacement of [3H]methylspiperonee from recombinant human D2 receptor expressed in HEK293 cells cell membranes after 60 mins by liquid scintillation counting method
# Mus musculus [30] = experiment: Anxiolytic-like activity in Albino Swiss CD-1 mouse assessed as increase in number of punished crossings at 2.5 to 5 mg/kg, ip administered for 30 mins prior to test measured for 1 min by four-plate test; type: functional, organism-based; procedure, shortened: as §1
# [31] = biological target: T2, 5-hydroxytryptamine receptor 1A; experiment: (§3) Antagonist activity at human 5-HT1A receptor expressed in CHO-K1 cells co-expressing Galpha16 assessed as decrease in serotonin calcium mobilization preincubated for 25 mins followed by serotonin challenge measured for 30 secs by aequorin-derived luminescence assay; type: functional, cell-based
# [32] = biological target: T7, 5-hydroxytryptamine receptor 1A (Homo sapiens); experiment: as §3; type: functional, cell-based
# Mus musculus [33] = experiment: Toxicity in Albino Swiss CD-1 mouse assessed as death at 30 mg/kg, ip; type: organism-based; conditions: in vivo; procedure, shortened: as §2
# [34] = biological target: T4, 5-hydroxytryptamine receptor 7; experiment: Antagonist activity at human 5-HT7 receptor expressed in CHO-K1 cells assessed as decrease in serotonin-induced cAMP level after 1 hr by TR-FRET assay; type: functional, cell-based
# Mus musculus [35] = experiment: Anxiolytic-like activity in Albino Swiss CD-1 mouse assessed as increase in number of punished crossings at 1.25 mg/kg, ip administered for 30 mins prior to test measured for 1 min by four-plate test; type: functional, organism-based
# Procedure, shortened: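 Four-plate test in mice; compounds or clorazepate given i.p. 30 min before testing, vehicle 0.9% NaCl; read-out was number of punished crossings; mean ± SEM, n = 8–10 mice per group; doses compared with one-way statistics (F) against vehicle.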
structure (smiles),measurement,setting,value
COc1ccccc1N1CCN(CCCOc2c(C)cc(C)cc2C)CC1.Cl,ED,Mus musculus [1],5 mg/kg
same,Ki,[2],2830 nM
same,Ki,[3],< 1 nM
Cc1cc(C)c(OCCN2CCN(CCOCCO)CC2)c(C)c1.Cl.Cl,inhibition,[4],inactive
same,Time,Mus musculus [5],135.3 s
same,Ki,[6],3170 nM
same,Time,Mus musculus [7],152.5 s
same,TD50 at 0.5 h,[8],85.3 mg/kg
same,inhibition,[9],inactive
same,selectivity ratio,[10],1.88
same,Time,Mus musculus [11],128 s
same,ED50,Mus musculus [12],45.4 mg/kg
same,Activity,Mus musculus [13],Active
same,Activity,Mus musculus [14],Non-Toxic
same,Activity,Mus musculus [15],Active
same,inhibition,[16],inactive
same,Activity,Mus musculus [17],Non-Toxic
COc1ccccc1N1CCN(CCOCCOc2cc(C)cc(C)c2C)CC1.Cl.Cl,IC50,D(2) dopamine receptor [18],78.5 nM
same,Kb,D(2) dopamine receptor [18],23.4 nM
same,Emax,[19],4%
same,Ki,[20],159 nM
same,Time,Mus musculus [5],141.9 s
same,Ki,[6],32 nM
same,Time,Mus musculus [7],165.6 s
same,Emax,[21],5%
same,Emax,D(2) dopamine receptor [22],1%
same,Time,Mus musculus [11],156.1 s
same,Emax,[23],11%
same,Ki,[24],89 nM
same,Ki,[25],1540 nM
same,IC50,[26],4010 nM
same,Activity,Mus musculus [14],Non-Toxic
same,Ki,[27],14 nM
same,Emax,[28],9%
same,Ki,D(2) dopamine receptor [29],162 nM
same,Activity,Mus musculus [30],Active
same,IC50,[31],376 nM
same,Kb,[32],92.3 nM
same,Activity,Mus musculus [33],Non-Toxic
same,IC50,[34],2340 nM
same,Kb,[34],995 nM
O=C(O)C1N=C(c2ccccc2)c2cc(Cl)ccc2NC1=O (configuration not stated),Activity,Mus musculus [35],Active
